Results on 35 molecules are retold here after ChEMBL document CHEMBL4428057, “Discovery, Synthesis, and Evaluation of 2,4-Diaminoquinazolines as a Novel Class of Pancreatic β-Cell-Protective Agents against Endoplasmic Reticulum (ER) Stress” (J Med Chem, 2016).

As a reminder, the EC50 is the concentration at which the effect is half-maximal.

The subject of assay [1] is INS1. Kind of assay: Protection against tunicamycin induced endoplasmic reticulum stress in rat INS-1 cells assessed as increase in cell viability after 3 days by CellTiter-Glo assay relative to control. In kind it is functional. In short, it runs like this: (§1)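 INS-1 cells at 3×10^3/well (384-well) co-treated with Tm 0.1 µg/mL and compound for 72 h; CellTiter-Glo ATP luminescence. Activity is % rescue, with Tm alone = 0% and DMSO without Tm = 100%. EC50 from ten 2-fold serial dilutions by curve fit; triplicate.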
Background: In ATP-based viability assays light output follows the ATP content of the culture.

Assay [2] deals with INS1. Kind of assay: Protection against tunicamycin induced endoplasmic reticulum stress in rat INS-1 cells assessed as increase in cell viability after 3 days by CellTiter-Glo assay. In kind it is functional, cell-based. To be noted: INS1, 72 h. In short, it runs like this: as §1
Assay [3] relates to INS1. As to the kind of experiment: Protection against tunicamycin induced endoplasmic reticulum stress in rat INS-1 cells assessed as increase in cell viability at 30 uM after 72 hrs by CellTiter-Glo assay. In kind it is functional, cell-based.
Assay [4] has as its system INS1. Kind of assay: Protection against tunicamycin induced endoplasmic reticulum stress in rat INS-1 cells assessed as increase in cell viability at 5 uM after 72 hrs by CellTiter-Glo assay. In kind it is functional, cell-based.

Calls of active or inactive are those of the source. The calls are words filed in the database; no cut-off is given here.

As to `OCC1CCCCN1c1nc(NCCc2ccccc2F)c2ccccc2n1` (racemic), the “%max” value in assay [1] is 60.3%. Further, the concentration for a half-maximal effect (EC50) in assay [2] worked out at 1460 nM. As to `OCC1CCCCN1c1nc(NCCc2ccc(F)cc2)c2ccccc2n1` (racemic), the “%max” value in assay [1] is listed as 47.5%. Also, the EC50 in assay [2] is 310 nM. For the molecule `OCC1CCCCN1c1nc(NCCc2cccc(F)c2)c2ccccc2n1` (racemic), the “%max” value in assay [1] is on record as 57.3%. Besides, in assay [2], the EC50 is 1880 nM. Consider `COc1ccc(CNc2nc(N3CCCCC3CO)nc3ccccc23)cc1OC` (configuration not stated), for which the “%max” value in assay [1] is on record as 69.4%. Moreover, in assay [2], the half-maximal effective concentration (EC50) came to 3640 nM.

`OCC1CCCCN1c1nc(NCCc2ccc(Br)cc2)c2ccccc2n1` (racemic): the “%max” value in assay [1] is reported as 52.8%. In addition, in assay [2], the EC50 is 340 nM. For the molecule `OC[C@@H]1CCCN1c1nc(NCCc2ccccc2F)c2ccccc2n1`, the “%max” value in assay [1] was 52.5%. In assay [2], the EC50 turned out to be 1700 nM.

With `OC[C@@H]1CCCN1c1nc(NCCc2cccc(F)c2)c2ccccc2n1`, in assay [1], the “%max” value was determined as 51.3%. Also, in assay [2], the EC50 worked out at 1150 nM.

Take `OCC1CCCCN1c1nc(NCCc2ccccc2Cl)c2ccccc2n1` (racemic): the “%max” value in assay [1] worked out at 51.4%. Moreover, in assay [2], the EC50 was determined as 470 nM. `OCC1CCCCN1c1nc(NCc2ccc(Cl)cc2)c2ccccc2n1` (configuration not stated): the “%max” value in assay [1] is 54.7%. In addition, in assay [2], the EC50 came out at 210 nM. As for `OCC1CCCCN1c1nc(NCCc2ccccc2Br)c2ccccc2n1` (racemic), the “%max” value in assay [1] is 44.2%. Besides, the concentration giving a half-maximal response (EC50) in assay [2] was found to be 1410 nM. In the same order, the values of `OC[C@@H]1CCCN1c1nc(NCCc2ccc(F)cc2)c2ccccc2n1` are 56.2% and 2130 nM. Taken in the same sequence, the figures for `OCC1CCCCN1c1nc(NCCc2cccc(Cl)c2)c2ccccc2n1` (racemic) were 46.2% and 790 nM. On to `Nc1nnc(Sc2cc(-n3cccc3)c(Cl)cc2[N+](=O)[O-])[nH]1`, for which, in assay [3], the outcome was Active. Regarding `COc1ccccc1CCNc1nc(N2CCC[C@H]2CO)nc2ccccc12`, the “%max” value in assay [1] is 56.6%. Also, the EC50 in assay [2] came to 3560 nM. Turning to `COc1cccc(CCNc2nc(N3CCCCC3CO)nc3ccccc23)c1` (racemic), the “%max” value in assay [1] was 69.2%. The 50% effective concentration (EC50) in assay [2] is 2590 nM. Take `OC[C@@H]1CCCN1c1nc(NCCc2cccc(Br)c2)c2ccccc2n1`: the “%max” value in assay [1] was determined as 53.2%. Further, the EC50 in assay [2] was found to be 780 nM. Regarding `OCC1CCCCN1c1nc(NCc2ccccc2)c2ccccc2n1` (configuration not stated), the “%max” value in assay [1] came to 56.4%. In addition, in assay [2], the EC50 came to 230 nM. For the molecule `OC[C@@H]1CCCN1c1nc(NCCc2ccc(Cl)cc2)c2ccccc2n1`, the “%max” value in assay [1] is reported as 57.3%. The EC50 in assay [2] came out at 510 nM. As to `COc1ccc(CNc2nc(N3CCC[C@H]3CO)nc3ccccc23)cc1`, in assay [1], the “%max” value is 57.2%. Moreover, in assay [2], the EC50 came to 4050 nM. Consider `COc1ccccc1CCNc1nc(N2CCCCC2CO)nc2ccccc12` (racemic), for which, in assay [1], the “%max” value came out at 46.9%. Also, the EC50 in assay [2] was 1600 nM. As to `COc1ccc(CCNc2nc(N3CCCCC3CO)nc3ccccc23)cc1` (racemic), the “%max” value in assay [1] is recorded as 58.6%. In addition, the EC50 in assay [2] was 310 nM. On to `OCC1CCCCN1c1nc(NCCc2cccc(Br)c2)c2ccccc2n1` (racemic), for which the “%max” value in assay [1] is reported as 51.7%. Also, the EC50 in assay [2] amounted to 770 nM.

Turning to `OCC1CCCCN1c1nc(NCCc2ccccc2)c2ccccc2n1` (racemic), the “%max” value in assay [1] is given as 55.7%. In addition, the EC50 in assay [2] was 360 nM. On to `OC[C@@H]1CCCN1c1nc(NCCc2ccccc2Cl)c2ccccc2n1`, for which the “%max” value in assay [1] came to 50.6%. Further, in assay [2], the concentration giving a half-maximal response (EC50) is 1440 nM.

For the molecule `OC[C@@H]1CCCN1c1nc(NCCc2ccccc2Br)c2ccccc2n1`, in assay [1], the “%max” value is on record as 39%. The concentration giving a half-maximal response (EC50) in assay [2] is 1880 nM.

For `COc1cccc(CCNc2nc(N3CCC[C@H]3CO)nc3ccccc23)c1`, the “%max” value in assay [1] was determined as 54.9%. Further, the concentration for a half-maximal effect (EC50) in assay [2] turned out to be 1510 nM. For the molecule `COc1ccc(CNc2nc(N3CCCC[C@H]3CO)nc3ccccc23)cc1`, in assay [4], the outcome was Active. On to `COc1ccc(CNc2nc(N3CCC[C@H]3CO)nc3ccccc23)cc1OC`, for which, in assay [1], the “%max” value came out at 44.9%. Also, in assay [2], the EC50 was 1850 nM. Regarding `OC[C@@H]1CCCN1c1nc(NCCc2ccccc2)c2ccccc2n1`, the “%max” value in assay [1] was determined as 54.4%. In addition, the 50% effective concentration (EC50) in assay [2] is 480 nM. Taken in the same sequence, the figures for `Cc1ccc(CCNc2nc(N3CCC[C@H]3CO)nc3ccccc23)cc1` were 34.2% and 660 nM.

With `OC[C@@H]1CCCN1c1nc(NCCc2ccc(Br)cc2)c2ccccc2n1`, the “%max” value in assay [1] worked out at 44.1%. Moreover, the EC50 in assay [2] was 650 nM. In the same order, the values of `Cc1ccc(CCNc2nc(N3CCCCC3CO)nc3ccccc23)cc1` (racemic) are 33.6% and 140 nM. With `COc1ccc(CNc2nc(N3CCCC[C@@H]3CO)nc3ccccc23)cc1`, the result in assay [4] was Active. With `OC[C@@H]1CCCN1c1nc(NCCc2cccc(Cl)c2)c2ccccc2n1`, the “%max” value in assay [1] was found to be 51.5%. Also, the EC50 in assay [2] was 1050 nM. Turning to `OCC1CCCCN1c1nc(NCCc2ccc(Cl)cc2)c2ccccc2n1` (racemic), in assay [1], the “%max” value is 57.6%. For the same molecule, in assay [2], the EC50 was 170 nM.
